Measurements published in ChEMBL document CHEMBL2029283, “Disubstituted 1,8-dipyrazolcarbazole derivatives as a new type of c-myc G-quadruplex binding ligands” (Bioorg Med Chem, 2012).
Active and inactive are the calls of the source. The rule behind the calls is not given here.

Columns and labels:
NCI-H460 = assay: Cytotoxicity against human NCI-H460 cells after 48 hrs by MTT assay; type: functional, cell-based; settings: NCI-H460, 48 h
Method in brief: (§1)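 Cells kept in RPMI-1640 with 10% FBS, seeded at 1.0 × 10^ cells per well and exposed to graded compound for 48 h at 37 °C in 5% CO2. MTT (5 mg/mL solution) was then added for 4 h, formazan dissolved in DMSO, and OD read at 570 nm. Tests were run in triplicate, and IC50 was derived from mean OD versus concentration curves.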

HepG2 = assay: Cytotoxicity against human HepG2 cells after 48 hrs by MTT assay; type: functional, cell-based; settings: HepG2, 48 h; method in brief: as §1
Nucleic Acid [1] = assay: Binding affinity to biotinylated-telomeric G-quadruplex DNA HTG21 at 20 uM by SPR assay; type: nucleic-acid assay
Nucleic Acid [2] = assay: Binding affinity to G-quadruplex DNA Pu27 assessed as inhibition of hybridization with complementary strand after 3 mins by PCR-stop assay; type: nucleic-acid assay
Method in brief: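 Taq polymerase-stop on Pu27 with its complementary strand, each oligomer 10 μM, in 1× PCR buffer with 0.16 mM dNTP, 2.5 U Taq and graded compound. Cycling was 94 °C 3 min, then 30 cycles of 94 °C 30 s, […] 30 s, 72 °C 30 s. Products were run on 15% nondenaturing PAGE in TBE and silver stained. IC50 was taken for inhibition of amplification.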

ECV-304 = assay: Cytotoxicity against human ECV304 cells after 48 hrs by MTT assay; type: cell-based; settings: ECV-304, 48 h; method in brief: as §1
Nucleic Acid [3] = assay: Binding affinity to human telomeric G-quadruplex DNA F21T assessed as change in melting temperature at 1 uM by FRET-melting assay; type: nucleic-acid assay
Method in brief: (§2)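 FRET melting of FAM/TAMRA-labelled oligonucleotides (FPu18T, F21T or duplex F10T), each 0.2 μM, with compound 1.0 μM in 10 mM Tris-HCl pH 7.2 containing KCl. For competition, excess ds26 duplex (3 or 10 μM) was added.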

Nucleic Acid [4] = assay: Binding affinity to biotinylated-duplex DNA at 20 uM by SPR assay; type: nucleic-acid assay
HL-60 = assay: Cytotoxicity against human HL60 cells after 48 hrs by MTT assay; type: functional, cell-based; settings: HL-60, 48 h; method in brief: as §1
Nucleic Acid [5] = assay: Binding affinity to biotinylated-c-myc G-quadruplex DNA FPu18T at 20 uM by SPR assay; type: nucleic-acid assay
Nucleic Acid [6] = assay: Binding affinity to c-myc G-quadruplex DNA FPu18T assessed as change in melting temperature at 1 uM by FRET-melting assay; type: nucleic-acid assay; method in brief: as §2
Nucleic Acid [7] = assay: Binding affinity to c-myc G-quadruplex DNA FPu18T assessed as change in melting temperature at 1 uM by FRET-melting assay in presence of excess duplex oligomer ds26; type: nucleic-acid assay; method in brief: as §2
Nucleic Acid [8] = assay: Binding affinity to duplex DNA F10T assessed as change in melting temperature at 1 uM by FRET-melting assay; type: nucleic-acid assay; method in brief: as §2
Nucleic Acid [9] = assay: Binding affinity to biotinylated-telomeric G-quadruplex DNA HTG21 by SPR assay; type: nucleic-acid assay
Method in brief: (§3)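 SPR with biotinylated DNA captured to about 1000 RU in flow cells 1 and 2, the third left blank as reference. Running buffer was 50 mM Tris-HCl pH 7.2, 100 mM KCl. Ligand at 0.3125–10 μM was injected for 150 s association and 300 s dissociation at 25 °C, with 1 M NaCl regeneration. Blank-subtracted sensorgrams were fitted with a Langmuir kinetic model.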

Nucleic Acid [10] = assay: Binding affinity to biotinylated-c-myc G-quadruplex DNA FPu18T by SPR assay; type: nucleic-acid assay; method in brief: as §3
Ramos [11] = assay: Decrease in c-myc expression in human Ramos cells expressing NHE III1 at 2.5 uM by RT-PCR analysis; type: functional, cell-based
Method in brief: (§4)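 Ramos or CA46 cells were seeded at 100,000 per well and treated for 4 days with 1, 2.5, 5 or 10 μM compound or DMSO. Total RNA was extracted in Redzol and reverse-transcribed with oligo dT18 at 42 °C for 1 h. c-myc (91 bp) and β-actin (541 bp) were PCR-amplified and run on 1% agarose. Densitometry values were normalized to β-actin.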

CA46 = assay: Decrease in c-myc expression in promoter element P1 and P2-deficient human CA46 cells by RT-PCR analysis; type: functional, cell-based; method in brief: as §4
Nucleic Acid [12] = assay: Binding affinity to c-myc G-quadruplex DNA FPu18T assessed as conformational changes at 25 uM by CD spectrophotometric analysis in absence of K+ ions; type: nucleic-acid assay
Method in brief: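 CD spectra of Pu18 (5 μM) with ligand at 25 μM in 10 mM Tris-HCl pH 7.2 with no KCl. Samples were annealed from 95 °C and held at 4 °C for ≥6 h. Spectra were recorded over 220–450 nm with 1 nm bandwidth, averaging two scans.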

Ramos [13] = assay: Suppression of c-myc mRNA level in human Ramos cells expressing NHE III1 at 10 uM by RT-PCR analysis; type: functional, cell-based; method in brief: as §4
Nucleic Acid [14] = assay: Binding affinity to c-myc G-quadruplex DNA FPu18T assessed as change in CD spectra at 25 uM by CD spectrophotometric analysis in presence of 100 mM K+ ions; type: nucleic-acid assay
Method in brief: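 CD spectra of Pu18 (5 μM) with ligand at 25 μM in 10 mM Tris-HCl pH 7.2 plus 100 mM KCl. Samples were heated to 95 °C, slowly cooled and held at 4 °C for ≥6 h. Spectra were recorded over 220–450 nm with 1 nm bandwidth and 0.5 s per point, averaging two scans.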

Nucleic Acid [15] = assay: Selectivity ratio of Kd for biotinylated-telomeric G-quadruplex DNA HTG21 to Kd for biotinylated-c-myc G-quadruplex DNA FPu18T; type: nucleic-acid assay; method in brief: as §3

SMILES	IC50 (NCI-H460) [nM]	IC50 (HepG2) [µM]	Activity (Nucleic Acid [1])	IC50 (Nucleic Acid [2]) [µM]	IC50 (ECV-304) [µM]	ΔTm (Nucleic Acid [3]) [°C]	Activity (Nucleic Acid [4])	IC50 (HL-60) [nM]	Activity (Nucleic Acid [5])	ΔTm (Nucleic Acid [6]) [°C]	Activity (Nucleic Acid [7])	ΔTm (Nucleic Acid [8]) [°C]	Kd (Nucleic Acid [9]) [nM]	Kd (Nucleic Acid [10]) [nM]	Activity (Ramos [11])	Activity (CA46)	Activity (Nucleic Acid [12])	Activity (Ramos [13])	Activity (Nucleic Acid [14])	Ratio (Nucleic Acid [15])
O=C(CCN1CCOCC1)Nc1cc(-n2cccn2)c2[nH]c3c(-n4cccn4)cc(NC(=O)CCN4CCOCC4)cc3c2c1	2800	6.9	inactive	> 20	26.2	4.2	inactive	1700	inactive	7.3	Active	0.3	–	–	–	–	–	–	–	–
CCN(CC)CC(=O)Nc1cc(-n2cccn2)c2[nH]c3c(-n4cccn4)cc(NC(=O)CN(CC)CC)cc3c2c1	2500	3	–	> 20	22.8	3.6	inactive	2000	–	7.4	Active	0.6	6860	2030	–	–	–	–	–	–
O=C(CCN1CCCCC1)Nc1cc(-n2cccn2)c2[nH]c3c(-n4cccn4)cc(NC(=O)CCN4CCCCC4)cc3c2c1	2700	5.1	–	4.9	25	9.7	inactive	1200	–	12.1	Active	0.3	1880	135	Active	inactive	Active	Active	Active	–
O=C(CN1CCCCC1)Nc1cc(-n2cccn2)c2[nH]c3c(-n4cccn4)cc(NC(=O)CN4CCCCC4)cc3c2c1	3300	5.6	–	> 20	27.3	4	inactive	2400	–	5.5	Active	0.1	8070	1460	–	–	–	–	–	–
O=C(CN1CCOCC1)Nc1cc(-n2cccn2)c2[nH]c3c(-n4cccn4)cc(NC(=O)CN4CCOCC4)cc3c2c1	3900	6.1	inactive	> 20	29.3	1.2	inactive	3900	inactive	4.4	Active	0.2	–	–	–	–	–	–	–	–
O=C(CCN1CCCC1)Nc1cc(-n2cccn2)c2[nH]c3c(-n4cccn4)cc(NC(=O)CCN4CCCC4)cc3c2c1	3500	4.2	–	3.6	25.2	10.7	inactive	2200	–	15.1	Active	0.5	2640	131	–	–	–	–	Active	> 20
CCN(CC)CCC(=O)Nc1cc(-n2cccn2)c2[nH]c3c(-n4cccn4)cc(NC(=O)CCN(CC)CC)cc3c2c1	2600	2.7	–	6.3	23.3	11.9	inactive	1900	–	18.1	Active	0.3	2590	233	–	–	–	–	Active	–
O=C(CN1CCCC1)Nc1cc(-n2cccn2)c2[nH]c3c(-n4cccn4)cc(NC(=O)CN4CCCC4)cc3c2c1	2700	2.7	–	5.2	22.2	6.3	inactive	1900	–	9.3	Active	0.3	2970	694	–	–	–	–	–	–
